Results gathered from unrelated publications.
Compare with care: the assays were run in different laboratories.
Nectin-4: Nectin-4 (Homo sapiens, UniProt Q96NY8)
PFF0160c: Dihydroorotate dehydrogenase (quinone), mitochondrial (PFF0160c, Plasmodium falciparum, UniProt Q08210)
SIGMAR1: Sigma non-opioid intracellular receptor 1 (SIGMAR1, Homo sapiens, UniProt Q99720)

SMILES	target	observed	action	technique	measurement	value
CCCC[C@@H]1NC(=O)[C@H](Cc2ccc(O)cc2)NC(=O)[C@@H]2CCCN2C(=O)[C@H](CC(=O)O)NC(=O)[C@H](C)NC(=O)[C@H](Cc2ccccc2)NC(=O)[C@@H]2CSCCC(=O)N3CN(CN(C3)C(=O)CCSC[C@H](NC(C)=O)C(=O)N[C@@H](CC(C)(C)C)C(=O)N[C@@H](CCC(=O)O)C(=O)N[C@@H](CCC(=O)O)C(=O)N[C@H](CCCCNC(=O)CCc3cn(CCOCCOCCOCCOCCOCCC(=O)N[C@H]4CSCCC(=O)N5CN6CN(C5)C(=O)CCSC[C@H](NC(=O)[C@@H](CC(=O)O)NC(=O)[C@H](Cc5cccc7ccccc57)NC(=O)[C@@H]5CCCN5C4=O)C(=O)N[C@@H](CCSC)C(=O)N[C@@H](CCCCNC(=N)N)C(=O)N[C@@H](CC(=O)O)C(=O)N[C@@H](Cc4c[nH]c5ccccc45)C(=O)N[C@@H](CO)C(=O)N[C@@H]([C@@H](C)O)C(=O)N4CCC[C@H]4C(=O)N4C[C@H](O)C[C@H]4C(=O)N[C@@H](Cc4c[nH]c5ccccc45)C(=O)N[C@H](C(N)=O)CSCCC6=O)nn3)C(=O)N3CCC[C@H]3C(=O)N[C@@H](Cc3ccc(O)cc3)C(=O)N2)C(=O)CCSC[C@@H](C(N)=O)NC1=O	Nectin-4	binding		SPR	Kd	1.7 nM
C/C(=C\[N+](=O)[O-])c1ccccc1	nerA (Agrobacterium radiobacter, UniProt O31246)	binding		absorbance	Kd	730000 nM
Cc1cc(NC(=O)c2cc(S(=O)(=O)N3CCCCC3)ccc2C)no1	PFF0160c	enzyme activity	inhibitor	absorbance	IC50	1700 nM
CCCC[C@@H]1NC(=O)[C@H](Cc2ccc(O)cc2)NC(=O)[C@@H]2CCCN2C(=O)[C@H](CC(=O)O)NC(=O)[C@H](C)NC(=O)[C@H](Cc2ccccc2)NC(=O)[C@@H]2CSCCC(=O)N3CN(CN(C3)C(=O)CCSC[C@@H](C(=O)N[C@@H](CNC(=O)CCc3cn(CCOCCOCCOCCN(CCOCCOCCOCCC(=O)N[C@H]4CSCCC(=O)N5CN6CN(C5)C(=O)CCSC[C@H](NC(=O)[C@@H](CC(=O)O)NC(=O)[C@H](Cc5cccc7ccccc57)NC(=O)[C@@H]5CCCN5C4=O)C(=O)N[C@@H](CCSC)C(=O)N[C@@H](CCCCNC(=N)N)C(=O)N[C@@H](CC(=O)O)C(=O)N[C@@H](Cc4c[nH]c5ccccc45)C(=O)N[C@@H](CO)C(=O)N[C@@H]([C@@H](C)O)C(=O)N4CCC[C@H]4C(=O)N4C[C@H](O)C[C@H]4C(=O)N[C@@H](Cc4c[nH]c5ccccc45)C(=O)N[C@H](C(N)=O)CSCCC6=O)CCOCCOCCOCCn4cc(CCC(=O)NC[C@H](NC(=O)[C@@H]5CSCCC(=O)N6CN7CN(C6)C(=O)CCSC[C@H](NC(=O)[C@H](Cc6ccc(O)cc6)NC(=O)[C@@H]6CCCN6C(=O)[C@@H](C)NC(=O)[C@H](CCC(=O)O)NC(=O)[C@@H]6CCCN6C(=O)[C@H](CC(C)(C)C)NC(=O)[C@@H](NC(C)=O)CSCCC7=O)C(=O)N[C@@H](Cc6ccccc6)C(=O)N[C@@H](C)C(=O)N[C@@H](CC(=O)O)C(=O)N6CCC[C@H]6C(=O)N[C@@H](Cc6ccc(O)cc6)C(=O)N[C@@H](CCCC)C(=O)N5)C(N)=O)nn4)nn3)C(N)=O)NC1=O)C(=O)CCSC[C@H](NC(C)=O)C(=O)N[C@@H](CC(C)(C)C)C(=O)N1CCC[C@H]1C(=O)N[C@@H](CCC(=O)O)C(=O)N[C@H](C)C(=O)N1CCC[C@H]1C(=O)N[C@@H](Cc1ccc(O)cc1)C(=O)N2	Nectin-4	binding		SPR	Kd	3.7 nM
Cc1cc(Nc2ccc3c(c2)CCC3)n2ncnc2n1	PFF0160c	enzyme activity	inhibitor	absorbance	IC50	695 nM
CN(C)CCC(c1ccc(Cl)cc1)c1ccccn1 (stereo not drawn)	SIGMAR1	ligand displacement		radioligand	Ki	1310 nM
CCC(c1ccccc1)c1nn2c(-c3cccs3)nnc2s1 (stereo not drawn)	PFF0160c	enzyme activity	inhibitor	absorbance	IC50	158 nM
CC1CCN(CCCC(=O)c2ccc(F)cc2)CC1	SIGMAR1	ligand displacement		radioligand	Ki	10.1 nM
COc1nc(NCC(C)C)nc(Oc2ccc(=O)n(Cc3ccccc3)n2)n1	Dihydroorotate dehydrogenase (quinone), mitochondrial (PFF0160c, Plasmodium falciparum, UniProt Q08210, E182D)	enzyme activity	inhibitor	absorbance	IC50	4640 nM
CCCC[C@@H]1NC(=O)[C@H](Cc2ccc(O)cc2)NC(=O)[C@@H]2CCCN2C(=O)[C@H](CC(=O)O)NC(=O)[C@H](C)NC(=O)[C@H](Cc2ccccc2)NC(=O)[C@@H]2CSCCC(=O)N3CN(CN(C3)C(=O)CCSC[C@@H](C(N)=O)NC1=O)C(=O)CCSCCC(=O)N[C@@H](CC(C)(C)C)C(=O)N1CCC[C@H]1C(=O)N[C@@H](CCC(=O)O)C(=O)N[C@H](CCCCNC(=O)CCc1cn(CCOCCOCCOCCN(CCOCCOCCOCCC(=O)N[C@H]3CSCCC(=O)N4CN5CN(C4)C(=O)CCSC[C@H](NC(=O)[C@@H](CC(=O)O)NC(=O)[C@H](Cc4cccc6ccccc46)NC(=O)[C@@H]4CCCN4C3=O)C(=O)N[C@@H](CCSC)C(=O)N[C@@H](CCCCNC(=N)N)C(=O)N[C@@H](CC(=O)O)C(=O)N[C@@H](Cc3c[nH]c4ccccc34)C(=O)N[C@@H](CO)C(=O)N[C@@H]([C@@H](C)O)C(=O)N3CCC[C@H]3C(=O)N3C[C@H](O)C[C@H]3C(=O)N[C@@H](Cc3c[nH]c4ccccc34)C(=O)N[C@H](C(N)=O)CSCCC5=O)CCOCCOCCOCCn3cc(CCC(=O)NCCCC[C@H]4NC(=O)[C@H](CCC(=O)O)NC(=O)[C@@H]5CCCN5C(=O)[C@H](CC(C)(C)C)NC(=O)CCSCCC(=O)N5CN6CN(C5)C(=O)CCSC[C@H](NC(=O)[C@H](Cc5ccc(O)cc5)NC(=O)[C@@H]5CCCN5C4=O)C(=O)N[C@@H](Cc4ccccc4)C(=O)N[C@@H](C)C(=O)N[C@@H](CC(=O)O)C(=O)N4CCC[C@H]4C(=O)N[C@@H](Cc4ccc(O)cc4)C(=O)N[C@@H](CCCC)C(=O)N[C@H](C(N)=O)CSCCC6=O)nn3)nn1)C(=O)N1CCC[C@H]1C(=O)N[C@@H](Cc1ccc(O)cc1)C(=O)N2	Nectin-4	binding		SPR	Kd	2.3 nM
CC(CN1c2ccccc2Sc2ccccc21)N(C)C (stereo not drawn)	SIGMAR1	ligand displacement		radioligand	Ki	433 nM
CCCC[C@@H]1NC(=O)[C@H](Cc2ccc(O)cc2)NC(=O)[C@@H]2CCCN2C(=O)[C@H](CC(=O)O)NC(=O)[C@H](C)NC(=O)[C@H](Cc2ccccc2)NC(=O)[C@@H]2CSCCC(=O)N3CN(CN(C3)C(=O)CCSC[C@H](NC(C)=O)C(=O)N[C@@H](CC(C)(C)C)C(=O)N3CCC[C@H]3C(=O)N[C@@H](CCC(=O)O)C(=O)N[C@H](CCCCNC(=O)CCc3cn(CCOCCOCCOCCN(CCOCCOCCOCCC(=O)N[C@H]4CSCCC(=O)N5CN6CN(C5)C(=O)CCSC[C@H](NC(=O)[C@@H](CC(=O)O)NC(=O)[C@H](Cc5cccc7ccccc57)NC(=O)[C@@H]5CCCN5C4=O)C(=O)N[C@@H](CCSC)C(=O)N[C@@H](CCCCNC(=N)N)C(=O)N[C@@H](CC(=O)O)C(=O)N[C@@H](Cc4c[nH]c5ccccc45)C(=O)N[C@@H](CO)C(=O)N[C@@H]([C@@H](C)O)C(=O)N4CCC[C@H]4C(=O)N4C[C@H](O)C[C@H]4C(=O)N[C@@H](Cc4c[nH]c5ccccc45)C(=O)N[C@H](C(N)=O)CSCCC6=O)CCOCCOCCOCCn4cc(CCC(=O)NCCCC[C@H]5NC(=O)[C@H](CCC(=O)O)NC(=O)[C@@H]6CCCN6C(=O)[C@H](CC(C)(C)C)NC(=O)[C@@H](NC(C)=O)CSCCC(=O)N6CN7CN(C6)C(=O)CCSC[C@H](NC(=O)[C@H](Cc6ccc(O)cc6)NC(=O)[C@@H]6CCCN6C5=O)C(=O)N[C@@H](Cc5ccccc5)C(=O)N[C@@H](C)C(=O)N[C@@H](CC(=O)O)C(=O)N5CCC[C@H]5C(=O)N[C@@H](Cc5ccc(O)cc5)C(=O)N[C@@H](CCCC)C(=O)NCCSCCC7=O)nn4)nn3)C(=O)N3CCC[C@H]3C(=O)N[C@@H](Cc3ccc(O)cc3)C(=O)N2)C(=O)CCSCCNC1=O	Nectin-4	binding		SPR	Kd	2.8 nM
COc1cc2c(cc1OC)CN(CCc1ccc(NC(=O)c3cc(OC)c(OC)cc3NC(=O)c3cnc4ccccc4c3)cc1)CC2	SIGMAR1	ligand displacement		radioligand	Ki	472 nM
CCCC[C@@H]1NC(=O)[C@H](Cc2ccc(O)cc2)NC(=O)[C@@H]2CCCN2C(=O)[C@H](CC(=O)O)NC(=O)[C@H](C)NC(=O)[C@H](Cc2ccccc2)NC(=O)[C@@H]2CSCCC(=O)N3CN(CN(C3)C(=O)CCSC[C@@H](C(=O)N[C@@H](C)C(N)=O)NC1=O)C(=O)CCSC[C@H](NC(=O)[C@H](C)NC(C)=O)C(=O)N[C@@H]([C@@H](C)CC)C(=O)N[C@@H](CCC(=O)O)C(=O)N[C@@H](CCC(=O)O)C(=O)N[C@H](CCCCNC(=O)CCc1cn(CCOCCOCCOCCOCCOCCC(=O)N[C@H]3CSCCC(=O)N4CN5CN(C4)C(=O)CCSC[C@H](NC(=O)[C@@H](CC(=O)O)NC(=O)[C@H](Cc4cccc6ccccc46)NC(=O)[C@@H]4CCCN4C3=O)C(=O)N[C@@H](CCSC)C(=O)N[C@@H](CCCCNC(=N)N)C(=O)N[C@@H](CC(=O)O)C(=O)N[C@@H](Cc3c[nH]c4ccccc34)C(=O)N[C@@H](CO)C(=O)N[C@@H]([C@@H](C)O)C(=O)N3CCC[C@H]3C(=O)N3C[C@H](O)C[C@H]3C(=O)N[C@@H](Cc3c[nH]c4ccccc34)C(=O)N[C@H](C(N)=O)CSCCC5=O)nn1)C(=O)N[C@@H](CCC(N)=O)C(=O)N[C@@H](Cc1ccc(O)cc1)C(=O)N2	Nectin-4	binding		SPR	Kd	2.2 nM
N[C@@H](C[C@]1(C(=O)O)C[C@H]2OC[C@@H](O)[C@@H](O)[C@H]2O1)C(=O)O	Glutamate receptor ionotropic, kainate 2 (Grik2, Rattus norvegicus, UniProt P42260, A518T)	ligand displacement		radioligand	Ki	61 nM
